KCC2 mod: KCC2 cotransporter modulators, thallium flux, primary screen, cell-based, HEK293 KCC2, FluoZin-2 fluorescence, MLSMR; Solute carrier family 12 member 5 (Homo sapiens), Q9H2X9; KCC2 cells, thallium flux FluoZin-2 fluorescence; B-score of Tl+ flux slope (higher = more flux/activation; lower = inhibition) at 10 µM; hit rate 2.2% among 190,000; AID 1456, 2008;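 active = thallium flux slope and its plate-corrected score both differing from the plate sample mean at a set confidence after two filtering rounds, in either direction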;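 also: slope of fluorescence scaled to starting intensity during 10 to 20 s after thallium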
Diaph act CS: compounds boosting diaphorase resazurin reduction – biochemical, uHTS, resorufin fluorescence, counter-screen for diaphorase-coupled primary assays, primary screen; Diaphorase/resazurin coupled assay, 16 min; active compounds read high; 1 = vehicle wells, 0 = NADH-free wells; activation factor at 20 µM; hit rate 0.005% among 190,000; AID 1229, 2008;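 active = diaphorase activity raised at least twofold by the compound at 20 µM; inactive = activation factor below 2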
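Material: purified diaphorase enzyme from Clostridium kluyveri; Also added: 0.114 mM NADH and 0.1 mM resazurin, final amounts; Doses: single compound dose of 20 µM, 1% DMSO final; Times: 16 min enzyme reaction, ambient temperature; Detection: resorufin fluorescence, excitation 544 nm, emission 590 nm; Measure: increased resorufin signal from activators or reducing compounds.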
L major viab: Leishmania major promastigote growth inhibition, primary screen | Leishmania major promastigotes, resazurin fluorescence viability | hit rate 9% among 200,000 | AID 1063, 2008 | inhibition, % at 10 µM; in the data active = inhibition above about 50%;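 also: promastigotes grown with compound for 44 hours at 28 °C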
Diaph inh CS: diaphorase inhibitors and chemical oxidizers, primary screen, counter-screen for diaphorase-coupled primary assays, biochemical, uHTS, resorufin fluorescence. diaphorase resazurin-to-resorufin fluorescence, NADH, 16 min; bacterial (C. kluyveri) enzyme, not human. inhibition, % at 20 µM. hit rate 0.69% among 190,000. AID 1217, 2008;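 active = primary screen inhibition at 20 µM above a set limit, cut at about 50% in these data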;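 also: plate controls were DMSO with full reaction for no effect and wells lacking NADH for full effect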
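Test system: Clostridium kluyveri diaphorase enzyme / Quantity: diaphorase at 0.14 U/mL in enzyme working solution / Incubation: 16-min room-temperature incubation before reading / Benchmarks: NADH-free wells as positive control, DMSO-only neutral wells / Signal: resorufin fluorescence 544/590 nm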
WT yeast gro inh: growth inhibition of WT strain, primary screen, mitochondrial fusion inhibitor project, WT and mutant strains, chemical genetic | mitochondrial fusion phenotypic screen | inhibition, % at 10 µM | hit rate 2.1% among 190,000; in the data active = inhibition above about 58%; tested in S. cerevisiae
ROMK primary: ROMK potassium channel modulators, primary screen, cell-based, thallium flux, MLSMR library. ATP-sensitive inward rectifier potassium channel 1 (Homo sapiens), P48048. Tet-inducible ROMK, thallium flux fluorescence; actives lie on both sides. B-score at 10 µM. hit rate 2% among 130,000;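 active = signal ratio slope over the read window, or its plate-corrected B-score, at least 3 SD from the plate mean, either direction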;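 also: B-score of the F/F0 ratio slope over 7 to 12 s after thallium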
Target sequence (P48048 whole entry, looked up): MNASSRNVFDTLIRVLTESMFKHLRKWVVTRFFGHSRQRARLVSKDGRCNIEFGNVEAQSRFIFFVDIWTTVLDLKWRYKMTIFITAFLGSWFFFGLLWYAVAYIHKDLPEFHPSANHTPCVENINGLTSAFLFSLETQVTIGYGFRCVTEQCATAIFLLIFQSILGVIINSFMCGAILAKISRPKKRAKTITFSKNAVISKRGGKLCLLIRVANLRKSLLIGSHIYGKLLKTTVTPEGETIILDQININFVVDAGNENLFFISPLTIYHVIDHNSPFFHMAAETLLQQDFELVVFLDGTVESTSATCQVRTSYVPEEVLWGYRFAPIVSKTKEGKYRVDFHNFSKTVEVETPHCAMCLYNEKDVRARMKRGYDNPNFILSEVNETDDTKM
* hit, by the source's call; · = no result shown. The list is not random: actives were taken first. Their share in the collection is about 12%.

SMILES	KCC2 mod	Diaph act CS	L major viab	Diaph inh CS	WT yeast gro inh	ROMK primary
O=C(COc1ccc(C(=O)c2ccccc2)cc1)NCC(=O)Nc1ccccc1Br	-0.988	0.9	61.8*	11.2	4.2	0.755
O=C(O)/C=C/C(=O)N(Cc1ccc2c(c1)OCO2)C1CC(=O)N(CCc2ccccc2)C1=O (stereo not given)	-0.11	1.1	-13.0	-5.0	-4.7	-0.0248
Cc1ccc(NC(=O)/C(=C\c2ccc3c(c2)OCO3)NC(=O)c2ccco2)cc1	-0.176	0.9	-0.4	8.5	4.8	·
O=C(COC(=O)c1cc(=O)c2ccccc2o1)NC1CCCC1	0.699	1	-6.2	0.6	3.2	0.525
C=CCSc1nc2c(cnn2-c2ccccc2)c(=O)n1N	-1.14	·	·	·	·	0.0375
O=S(=O)(Nc1cccc2c1CCCC2)c1cccc(C(F)(F)F)c1	-0.308	0.8	43.8	21.1	31.4	·
C=C(C)C1Cc2c(C)nn(-c3ccccn3)c2C1 (stereo not given)	0.27	1	4.0	-4.4	66.2*	-0.321
CC1(C)Cc2ccccc2-c2nnc(SCC(=O)N3CCN(c4ccccc4)CC3)n21	·	0.9	10.5	5.4	61.3*	-1.78
O=C(/C(=C\c1ccccc1)c1nc2ccccc2[nH]1)c1ccc(Cl)cc1	1.18	0.9	100.2*	9.4	50.4	·
O=C(COC(=O)/C=C/c1ccc(S(=O)(=O)N2CCOCC2)cc1)NC1CCCCCCC1	0.266	0.8	5.3	21.3	10.7	-1.05
Cc1ccc(Sc2ccc(N)cn2)cc1	-0.416	·	·	·	·	·
CCCCNC(=S)N1CCN(C(c2ccccc2)c2ccccc2)CC1	0.399	1	28.2	-2.9	65.9*	0.268
C=CCC(C(=O)OC)(C(=O)OC)c1ccc([N+](=O)[O-])cn1	0.639	1	-0.6	1.0	66.4*	·
O=S(=O)(Cc1ccccc1)N1CCN(C2Cc3ccccc3C2)CC1	·	0.8	52.4*	15.5	5.8	-0.598
CN(C)c1ccc(C=Nc2ccccc2)cc1	0.0459	1.1	-4.3	-7.2	-6.1	·
C=CCSC1=N/C(=C/c2ccsc2)C(=O)N1c1ccccc1	-0.576	0.8	3.0	17.5	17.5	1.11
CCCCCCn1c(CN2CCCCC2CC)nc2c1c(=O)n(C)c(=O)n2C (stereo not given)	-1.91	0.8	59.7*	21.5	16.0	·
COc1ccc2c(c1OC)CN1CCc3cc4c(cc3[C@@H]1[C@@H]2O)OCO4	-0.0685	0.9	-1.0	13.3	-6.7	-0.395
Cc1nnc(SCC(=O)c2ccc([N+](=O)[O-])cc2)s1	-0.024	1	5.2	-0.4	-6.3	-0.509
O=C(Nc1cc(Sc2nc3ccccc3s2)cc([N+](=O)[O-])c1)c1ccccc1	-0.523	0.8	99.7*	22.3	22.5	·
CCn1c(SCC(=O)Nc2ccc3c(c2)OCCO3)nnc1-c1c[nH]c2ccccc12	-1.81	0.7	60.2*	30.4	-15.3	·
COc1ccc(CC(=O)Nc2ccc3c(c2)CCC3)cc1OC	0.484	0.9	0.3	10.5	-16.8	-2.58
C/C(=C\C(=O)O)C12CC3CC(CC(C3)C1)C2	·	0.9	-2.0	7.6	9.1	-0.521
COc1ccccc1C(CNC(=O)c1ccc(S(=O)(=O)NCc2ccco2)cc1)N(C)C (stereo not given)	-0.237	1	51.0*	0.0	-10.3	0.185
CCCc1c(C)[nH]c2ccc(NC(C)=O)cc2c1=O	-0.564	1.1	-0.8	-7.8	69.2*	·
SMILES	KCC2 mod	Diaph act CS	L major viab	Diaph inh CS	WT yeast gro inh	ROMK primary
CCOc1cccc(OCCOCCN2CCCC2)c1	-0.0188	0.9	-6.1	13.0	-7.1	·
CCCN(CCC)CC(C)(C)NS(=O)(=O)c1ccc(Cl)cc1	0.0734	·	·	·	·	·
COc1nc(Nc2ccc(O)cc2)nc(OC(C(F)(F)F)C(F)(F)F)n1	-1.42	0.9	1.1	14.8	4.3	-0.0155
COc1cc(CNC(=O)c2ccc(Cn3nc(C)c(Cl)c3C)o2)cc(OC)c1	·	0.8	53.0*	17.8	0.2	·
COc1ccc(Cl)cc1-n1c(C)cc(C=O)c1C	-0.429	1	78.1*	4.6	2.1	0.07
CC(=O)NCc1ccc(-c2nc3ccccc3s2)cc1	-1.45	0.9	-2.6	7.9	14.2	0.762
CCn1cc(C(=O)O)c(=O)c2cc(F)c(N3CCNCC3)cc21	0.295	1	-7.2	3.7	-2.0	·
CC(C)CCN1CCN(CC#Cc2ccccc2)CC1CCO (stereo not given)	0.079	1	80.4*	-4.1	-2.0	0.44
CCOC(=O)c1ccc(NC(=S)N(CCCN2CCN(CC)CC2)Cc2cccs2)cc1	1.32	1.1	14.3	-10.5	8.3	0.756
CCCOc1ccc(NC(=O)CC2C(=O)N(Cc3ccccc3)C(=S)N2Cc2cccs2)cc1 (stereo not given)	-2.04	0.7	64.9*	28.4	41.1	0.268
O=C(COc1ccccc1/C=C\c1nc(O)c([N+](=O)[O-])c(=O)[nH]1)Nc1ccccc1	0.333	0.3	6.8	71.6*	-13.4	0.576
CCn1nc(C(=O)Nc2ccc3nc(C)sc3c2)c2ccccc2c1=O	-0.099	0.8	62.7*	16.9	20.9	·
COc1cccc(NC(=O)COC(=O)c2nc(Cl)ccc2Cl)c1	-0.452	0.8	-3.9	17.5	-11.3	0.37
COC(=O)c1ccc2c(c1)N(Cc1ccccc1F)C(=O)c1ccccc1S2=O (stereo not given)	-0.254	1	100.1*	-4.4	19.0	·
CCC(c1nnnn1C(C)(C)CC)N(CCCO)Cc1cc2cc(C)cc(C)c2[nH]c1=O (stereo not given)	-0.771	0.8	16.7	18.2	4.7	·
Cc1nsc(Nc2ccccc2)c1C#N	-0.144	0.9	-1.8	5.1	10.1	0.52
O=C(Nc1ccc(Oc2ncnc3cc(Cl)ccc23)nc1)c1cccs1	-0.0664	·	·	·	·	0.675
O=C(N=Nc1c(O)[nH]c2ccccc12)c1cccc(S(=O)(=O)N2CCCCC2)c1	0.385	1	61.0*	-1.3	-11.9	0.269
CCN1C(=O)/C(=C/C=C2/Sc3ccc4ccccc4c3N2CCO)SC1=S	1.74	0.6	65.1*	35.7	8.3	·
CN1C(CC(=O)c2ccccc2)CCCC1CC(O)c1ccccc1 (stereo not given)	-0.179	1	89.7*	4.3	-40.9	-0.933
CC1=Nc2ccccc2N=C(NC(=O)CN2CCN(c3ccc(F)cc3)CC2)C1c1ccccc1 (stereo not given)	-0.282	·	·	·	·	·

Bioassay records as filed in PubChem BioAssay.
